Hits are enriched below; roughly 3.8% of the tested compounds scored in any of these assays.
KCNK9 block: blocks the human KCNK9 two-pore domain potassium channel; Q9NPC2; HEK293 KCNK9, FluxOR thallium flux fluorescence; stronger effect = lower value; B-score at 10 µM; hit rate 1.2% among 310,000; AID 488922;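 active = ratio B-score over 3 SD below the library mean, with starting fluorescence within 5 SD of its mean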;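 also: negative B-score means less thallium flux so channel inhibition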
KCNK3 inh: human KCNK3 channel inhibition, primary screen; O14649; CHO-KCNK3 thallium flux, FluxOR fluorescence; stronger effect = lower value; hit rate 0.84% among 340,000; B-score at 10 µM;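 active = B-score under library mean minus 4 SD, starting fluorescence ratio at most library mean plus 5 SD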;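 also: more negative B-score means stronger inhibition of thallium flux through KCNK3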
KCNQ1 pot: human KCNQ1 channel potentiation or activation; CHO-K1 KCNQ1, thallium flux FluxOR fluorescence; stronger effect = higher value; P51787; B-score at 10 µM; hit rate 0.35% among 310,000;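 active = fluorescence ratio B-score, a plate-corrected score, at least three library SD, with initial intensity B-score within 5 SD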
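assay system = KCNQ1-transfected CHO-K1 cells | medium = assay buffer with matched DMSO | probe or stimulus = depolarizing K+/Tl+ stimulus, K2SO4 and Tl2SO4 each 12.5 mM in 5x stock | dosing = single dose | incubation = dye 90 min, compound 20 min, room temperature | detection = kinetic FluxOR fluorescence, 10 s baseline plus 110 s post-stimulus | evaluation = ratio B score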
KCNQ1 inh: blocks the human KCNQ1 potassium channel; hit rate 1.3% among 310,000; B-score at 10 µM; P51787; CHO-K1 KCNQ1, FluxOR thallium flux fluorescence; stronger effect = higher value;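 active = compounds whose thallium flux B-score, printed positive for inhibition, exceeds three library SD while starting fluorescence stays within three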;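 also: channel opened by potassium depolarization with thallium stimulus after 20 min compound exposure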
hERG rescue: hERG (human) protection from proarrhythmic block | Q12809 | CHO-hERG, FluxOR thallium flux, dofetilide IC70 present | activation (rescue from dofetilide block), less the hit threshold, % at 10 µM | hit rate 0.51% among 310,000 | AID 1511;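 active = activation above the mean of controls blocked by dofetilide plus 5 SD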;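 also: thallium influx through hERG after potassium depolarization seen as dye fluorescence rise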
Target sequence (Q12809 whole entry, looked up): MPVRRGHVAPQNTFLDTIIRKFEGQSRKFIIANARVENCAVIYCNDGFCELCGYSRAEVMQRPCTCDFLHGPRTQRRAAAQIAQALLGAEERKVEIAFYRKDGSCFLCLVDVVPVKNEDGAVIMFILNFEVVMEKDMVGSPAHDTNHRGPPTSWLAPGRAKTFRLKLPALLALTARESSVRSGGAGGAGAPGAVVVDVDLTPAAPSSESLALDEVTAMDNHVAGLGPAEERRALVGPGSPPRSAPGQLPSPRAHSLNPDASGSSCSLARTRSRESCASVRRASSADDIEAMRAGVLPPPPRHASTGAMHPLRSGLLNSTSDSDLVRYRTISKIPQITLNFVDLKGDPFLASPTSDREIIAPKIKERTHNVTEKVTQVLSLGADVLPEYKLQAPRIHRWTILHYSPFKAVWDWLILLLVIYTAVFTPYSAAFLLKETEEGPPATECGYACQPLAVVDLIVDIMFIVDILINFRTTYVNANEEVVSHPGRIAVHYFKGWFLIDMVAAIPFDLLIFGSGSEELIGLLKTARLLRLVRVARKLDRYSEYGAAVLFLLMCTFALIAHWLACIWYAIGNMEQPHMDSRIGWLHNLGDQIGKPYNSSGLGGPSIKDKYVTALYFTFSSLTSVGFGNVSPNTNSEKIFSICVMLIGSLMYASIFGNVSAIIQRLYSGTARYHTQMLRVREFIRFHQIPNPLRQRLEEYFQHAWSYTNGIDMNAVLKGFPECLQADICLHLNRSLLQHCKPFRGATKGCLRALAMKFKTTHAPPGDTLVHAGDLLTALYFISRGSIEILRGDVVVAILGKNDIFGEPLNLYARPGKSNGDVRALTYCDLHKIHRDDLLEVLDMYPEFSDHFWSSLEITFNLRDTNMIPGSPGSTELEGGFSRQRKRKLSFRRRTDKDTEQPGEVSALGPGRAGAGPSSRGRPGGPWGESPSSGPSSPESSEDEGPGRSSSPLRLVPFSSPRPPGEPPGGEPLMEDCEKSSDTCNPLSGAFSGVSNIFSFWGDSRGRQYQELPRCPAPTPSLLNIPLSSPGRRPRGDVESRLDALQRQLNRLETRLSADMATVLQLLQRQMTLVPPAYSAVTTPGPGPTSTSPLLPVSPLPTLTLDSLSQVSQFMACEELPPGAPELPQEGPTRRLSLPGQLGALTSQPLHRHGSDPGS
Kir21 inh: inhibitors of mouse Kir2.1 inward-rectifier potassium channel | P35561 | HEK293-Kir2.1, FluxOR thallium flux fluorescence; stronger effect = lower value | B-score at 10 µM | hit rate 0.85% among 310,000 | AID 1672;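 active = fluorescence ratio B-score at or below minus 3 SD of library scores, with starting-brightness B-score within 2 SD, cut at about -4.2 in these data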;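 also: channel flux triggered by added potassium and thallium sulfate stimulus; B-score of peak minus minimum fluorescence over baseline after thallium stimulus; more negative B-score means stronger Kir2.1 block with less thallium influx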
KCNK9 block conf: human KCNK9 inhibitor confirmation | inhibition, % at 10 µM | hit rate 43% among 4,900 | HEK293 KCNK9 cells, FluxOR thallium flux fluorescence | shares compounds with KCNK9 block;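 active = thallium signal inhibited by more than 5 SD of the compound-free buffer control wells, on both duplicate plates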
Kir2-1 spec: mouse Kir2.1 off-target activity of KCNK9 modulators. Kir2.1 cells, FluxOR thallium flux fluorescence. inhibition, % at 10 µM. shares compounds with KCNK9 block. hit rate 4% among 4,900;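 active = thallium signal drop more than 5 SD beyond the mean of the no-compound control wells, seen in both duplicate plates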;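 also: signal is fluorescence rise after thallium addition divided by baseline fluorescence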
KCNK9 uninduced: non-induced cell nonspecific activity of KCNK9 modulators; non-induced KCNK9-HEK293, FluxOR thallium flux; inhibition, % at 10 µM; hit rate 40% among 4,900; shares compounds with KCNK9 block;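 active = thallium signal drop beyond 5 SD of the untreated control mean, on both duplicate plates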
KCNK3 inh conf: human KCNK3 channel inhibition, confirmation assay; shares compounds with KCNK3 inh; AID 651638; hit rate 99% among 2,400; ratio percent of control, % at 10 µM; CHO-KCNK3 thallium flux, FluxOR fluorescence; 0% buffer, 100% carvedilol maximal block;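 active = ratio percent of control, averaged over triplicates, above buffer control mean plus 5 SD, cut at about 64% in these data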;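 also: ratio is the fluorescence rise from min to max over baseline after thallium stimulus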
KCNK3 uninduced: activity in cells without induced KCNK3 expression; thallium flux ratio (lower = more inhibition) at 10 µM; non-induced KCNK3 parental cells, FluxOR thallium flux; stronger effect = lower value; hit rate 40% among 2,400; shares compounds with KCNK3 inh;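 active = thallium flux ratio, averaged over three wells, more than 5 SD below the buffer control mean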;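 also: host cells are CHO cells without KCNK3 induction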
Of the large screens only hits and unclear results are named; the others gave an inactive call (follow-up assays come after a bar, where shown).

Cc1cc(Br)ccc1NC(=O)CN(C)Cc1cccs1	KCNK9 block -12, KCNK3 inh -9 | KCNK9 block conf 43% | Kir2-1 spec inactive | KCNK9 uninduced 28% | KCNK3 inh conf 100 | KCNK3 uninduced inactive
COn1c(SCc2cccc(Cl)c2)nc2ccccc2c1=O	KCNK9 block -9.7, KCNK3 inh -11 | KCNK9 block conf 50% | Kir2-1 spec inactive | KCNK9 uninduced inactive | KCNK3 inh conf 84 | KCNK3 uninduced inactive
CCOC(=O)CN1C(=O)Nc2ccc(Br)cc2C1c1ccccc1 (stereo not given)	none
CCC(C(=O)O/N=C(\N)c1cccc(C)c1)c1ccccc1 (stereo not given)	KCNK9 block -9.31, KCNK3 inh -14.6 | KCNK9 block conf 34.5% | Kir2-1 spec inactive | KCNK9 uninduced 23.5% | KCNK3 inh conf 127.0 | KCNK3 uninduced 0.151
CC1=CCC[C@@H]2[C@@](C)(CC/C(C)=C/C(=O)O)[C@H](C)CC[C@@]12C	none | KCNK9 block conf inactive | Kir2-1 spec inactive | KCNK9 uninduced inactive
CC1SCC(NC(=O)c2ccc(Cl)cc2)CS1 (stereo not given)	KCNK9 block -14.1 | KCNK9 block conf inactive | Kir2-1 spec inactive | KCNK9 uninduced 24.0%
Cc1ccc(NC(=O)CN(C)C(=O)CSc2nnc(C(F)(F)F)n2C)cc1	none
O=C(c1ccccc1)c1cccc(NC(=O)c2ccc(Br)o2)c1	KCNK9 block -9.2, KCNK3 inh -9.7 | KCNK9 block conf inactive | Kir2-1 spec inactive | KCNK9 uninduced inactive | KCNK3 inh conf 106 | KCNK3 uninduced inactive
CCOC(=O)c1c(NC(=O)Cn2nc(C(F)F)cc2C(F)F)sc(C)c1C	KCNK9 block -10, KCNK3 inh -13 | KCNK9 block conf 57% | Kir2-1 spec inactive | KCNK9 uninduced 46% | KCNK3 inh conf 107 | KCNK3 uninduced inactive
CC(C)(C)c1ccc(/C=C/C(=O)N2CCc3ccccc3C2)cc1	KCNK3 inh -11, KCNQ1 inh 13 | KCNK9 block conf inactive | Kir2-1 spec inactive | KCNK9 uninduced 26% | KCNK3 inh conf 124 | KCNK3 uninduced 0.15
O=C(COC(=O)c1cccc(S(=O)(=O)NCc2ccccc2)c1)c1ccccc1	none
CCCCOC1(c2ccccc2)OC(=O)c2ccccc21 (stereo not given)	KCNK9 block -15.7 | KCNK9 block conf 54.5% | Kir2-1 spec inactive | KCNK9 uninduced 51.5% | KCNK3 inh conf 100.7 | KCNK3 uninduced inactive
Cc1nc(NCCc2ccccc2)c2oc3ccccc3c2n1	KCNK9 block -12.7, KCNK3 inh -10.4 | KCNK9 block conf 55.5% | Kir2-1 spec inactive | KCNK9 uninduced inactive | KCNK3 inh conf 131.0 | KCNK3 uninduced 0.122
CN(c1ccccc1)S(=O)(=O)c1cccc(NC(=O)CSc2n[nH]c(N)n2)c1	none | KCNK9 block conf inactive | Kir2-1 spec inactive | KCNK9 uninduced inactive
CC(C)OC(=O)CSc1nc(Cc2cccs2)nc2ccccc12	KCNK9 block -11.9, Kir21 inh -4.41 | KCNK9 block conf 54.0% | Kir2-1 spec 45.0% | KCNK9 uninduced 32.5%
C/C(=N/Oc1nc(C)cc(C)n1)c1ccc(Cl)cc1Cl	none
O=C(COC(=O)c1ccccc1O)Nc1cccc(S(=O)(=O)N2CCCC2)c1	none (no result: KCNK9 block, KCNQ1 pot, KCNQ1 inh, hERG rescue, Kir21 inh)
O=S(=O)(NC1CCCCC1N1CCN(c2cccc(Cl)c2)CC1)c1ccccc1 (stereo not given)	KCNK9 block -13, KCNK3 inh -10 | KCNK9 block conf 57% | Kir2-1 spec inactive | KCNK9 uninduced 42% | KCNK3 inh conf 107 | KCNK3 uninduced inactive
O=C(OCC(=O)c1ccc(Cl)s1)c1cnccn1	none
COc1cc(CN(C)C(=O)C(=O)c2c[nH]c3ccccc23)ccc1O	none (no result: KCNK9 block, KCNQ1 pot, KCNQ1 inh, hERG rescue, Kir21 inh)
O=c1c(Cc2ccc(Cl)cc2)c(O)ccn1Cc1cccc(Cl)c1	none | KCNK9 block conf inactive | Kir2-1 spec inactive | KCNK9 uninduced inactive
O=C(C/C=N/OCc1ccc(Cl)cc1Cl)c1ccc(Cl)cc1	KCNK9 block -14.9, KCNK3 inh -8.99 | KCNK9 block conf 43.0% | Kir2-1 spec inactive | KCNK9 uninduced 43.0% | KCNK3 inh conf 93.0 | KCNK3 uninduced 0.15
COC(=O)c1cc(COc2ccc3oc(C)c(C(=O)OC(C)C)c3c2)c(C)o1	KCNK9 block -10 | KCNK9 block conf inactive | Kir2-1 spec inactive | KCNK9 uninduced 46% | KCNK3 inh conf 92 | KCNK3 uninduced 0.14
CC(Oc1ccccc1Cl)C(=O)Nc1ccccc1C(=O)N1CCOCC1 (stereo not given)	none
COc1ccc(N=C/C=C2/C=C(c3ccccc3)OC(C)(C)O2)cc1	none
CCC(C)n1c(SCC(=O)Nc2cc(C(C)(C)C)nn2-c2ccccc2)nc2ccccc2c1=O (stereo not given)	KCNK9 block -8.2, KCNQ1 inh 10 | KCNK9 block conf 40% | Kir2-1 spec inactive | KCNK9 uninduced 38% | KCNK3 inh conf 105 | KCNK3 uninduced 0.13
CCOc1ccccc1NC(=O)c1cccc2c1C(=O)N(C1CCCCC1)C2	KCNK9 block -9.08, KCNK3 inh -10.8 | KCNK9 block conf 37.5% | Kir2-1 spec inactive | KCNK9 uninduced 33.0% | KCNK3 inh conf 99.7 | KCNK3 uninduced inactive
CCOC(=O)C(CCCOc1cccc(CC)c1)C(=O)OCC	KCNK3 inh -10.2 | KCNK9 block conf inactive | Kir2-1 spec inactive | KCNK9 uninduced inactive | KCNK3 inh conf 107.7 | KCNK3 uninduced inactive
COCC(=O)Nc1ccc(S(=O)(=O)N2CCCC2)cc1	none
COc1cc2nc(SCc3c(C)noc3C)n(CCC3=CCCCC3)c(=O)c2cc1OC	KCNK9 block -14, KCNK3 inh -10 | KCNK9 block conf 28% | Kir2-1 spec 32% | KCNK9 uninduced 32% | KCNK3 inh conf 125 | KCNK3 uninduced 0.14
